According to ChEMBL document CHEMBL1135426, “Synthesis, receptor potency, and selectivity of halogenated diphenylpiperidines as serotonin 5-HT2A ligands for PET or SPECT brain imaging” (J Med Chem, 2002):

Columns and labels:
[1] = target: 5-hydroxytryptamine receptor 6 (Homo sapiens, UniProt P50406); assay: Tested on cell membranes from transfected cells selectively expressing human 5-hydroxytryptamine 6 receptor incubated with 1 nM [3H]LSD
Procedure, shortened: (§1)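 Membranes (1-10 µg protein) from transfected cells expressing human 5-HT6 or 5-HT7, incubated with 1 nM [3H]LSD, room temperature, 90 min, in the dark. 10 µM clozapine as blank. Filter harvest and tritium counting. IC50 from multi-concentration competition, converted to Ki via Cheng-Prusoff.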

[2] = target: 5-hydroxytryptamine receptor 7 (Homo sapiens, UniProt P34969); assay: Tested on cell membranes from transfected cells selectively expressing human 5-hydroxytryptamine 7 receptor incubated with 1 nM [3H]LSD; procedure, shortened: as §1
[3] = target: T1, 5-hydroxytryptamine receptor 2C (Homo sapiens, UniProt P28335); assay: Tested on transfected cell membranes selectively expressing human 5-hydroxytryptamine 2C receptor using [3H]mesulergine
T1 sequence (P28335 whole entry): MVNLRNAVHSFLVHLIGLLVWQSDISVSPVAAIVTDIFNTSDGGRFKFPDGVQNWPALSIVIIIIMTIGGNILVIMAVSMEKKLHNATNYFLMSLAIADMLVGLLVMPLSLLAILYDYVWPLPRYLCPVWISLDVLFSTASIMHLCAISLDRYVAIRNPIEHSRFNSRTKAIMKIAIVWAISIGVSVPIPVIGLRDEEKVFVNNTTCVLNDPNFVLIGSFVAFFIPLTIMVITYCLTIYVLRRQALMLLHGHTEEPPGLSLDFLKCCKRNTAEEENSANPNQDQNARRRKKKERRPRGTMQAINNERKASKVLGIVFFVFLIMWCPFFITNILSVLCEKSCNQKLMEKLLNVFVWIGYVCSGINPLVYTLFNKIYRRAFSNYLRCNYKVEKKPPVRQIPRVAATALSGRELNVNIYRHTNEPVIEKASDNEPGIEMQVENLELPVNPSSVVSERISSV
Procedure, shortened: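 Transfected cell membranes expressing human 5-HT2C, incubated with 0.80 nM [3H]mesulergine at room temperature for 60 min. Nonspecific binding with 10 µM clozapine. Filtration and scintillation counting. IC50 ± SE from concentration-inhibition curves, converted to Ki by Cheng-Prusoff using the radioligand Kd.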

D(2) dopamine receptor = D(2) dopamine receptor (Rattus norvegicus, UniProt P61169); assay: Binding affinity (Ki) at Dopamine receptor D2 using rat caudate cells with nemonapride (0.075 nM) as a radioligand and […] as a blank agent
Procedure, shortened: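 Rat caudate-putamen homogenate incubated with 75 pM [3H]nemonapride at 30 °C for 90 min. Nonspecific binding defined with 10 µM haloperidol. Bound radioactivity collected on glass fiber filters and counted. IC50 ± SE from ≥6-concentration inhibition curves, converted to Ki by Cheng-Prusoff using the radioligand Kd.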

[4] = target: T2, Adrenergic receptor alpha-2 (Rattus norvegicus, UniProt P22086+P19328+P22909); assay: Binding affinity (Ki) at Alpha-2 adrenergic receptor homogenates of whole rat brain were incubated [3H]MK-912 for 80 min at room temperature, using […] as the blank agent; type: tissue-based
T2 sequence (P22086 whole entry): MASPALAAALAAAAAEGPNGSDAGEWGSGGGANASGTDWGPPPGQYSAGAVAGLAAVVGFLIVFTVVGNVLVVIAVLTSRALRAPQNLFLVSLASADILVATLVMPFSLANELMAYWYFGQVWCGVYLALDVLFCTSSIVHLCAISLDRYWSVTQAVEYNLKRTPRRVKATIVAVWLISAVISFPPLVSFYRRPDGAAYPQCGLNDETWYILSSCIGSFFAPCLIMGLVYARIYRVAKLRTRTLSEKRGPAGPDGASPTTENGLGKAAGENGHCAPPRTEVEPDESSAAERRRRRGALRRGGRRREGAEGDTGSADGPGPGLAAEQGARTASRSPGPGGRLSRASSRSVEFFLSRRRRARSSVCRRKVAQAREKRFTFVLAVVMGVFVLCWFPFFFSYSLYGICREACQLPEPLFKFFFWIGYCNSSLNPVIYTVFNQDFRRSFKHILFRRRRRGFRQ
T2 sequence (P19328 whole entry): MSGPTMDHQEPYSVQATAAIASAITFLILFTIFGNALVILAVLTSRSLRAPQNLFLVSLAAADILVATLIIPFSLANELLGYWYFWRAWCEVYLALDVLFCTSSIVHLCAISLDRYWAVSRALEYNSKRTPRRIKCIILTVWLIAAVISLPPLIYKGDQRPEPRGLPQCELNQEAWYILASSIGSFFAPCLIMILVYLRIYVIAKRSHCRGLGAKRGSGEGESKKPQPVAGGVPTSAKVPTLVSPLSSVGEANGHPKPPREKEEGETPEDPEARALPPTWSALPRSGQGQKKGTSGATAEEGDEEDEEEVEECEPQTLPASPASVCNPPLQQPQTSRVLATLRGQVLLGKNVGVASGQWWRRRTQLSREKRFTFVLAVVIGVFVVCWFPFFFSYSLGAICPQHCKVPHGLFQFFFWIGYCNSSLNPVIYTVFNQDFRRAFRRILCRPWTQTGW
T2 sequence (P22909 whole entry): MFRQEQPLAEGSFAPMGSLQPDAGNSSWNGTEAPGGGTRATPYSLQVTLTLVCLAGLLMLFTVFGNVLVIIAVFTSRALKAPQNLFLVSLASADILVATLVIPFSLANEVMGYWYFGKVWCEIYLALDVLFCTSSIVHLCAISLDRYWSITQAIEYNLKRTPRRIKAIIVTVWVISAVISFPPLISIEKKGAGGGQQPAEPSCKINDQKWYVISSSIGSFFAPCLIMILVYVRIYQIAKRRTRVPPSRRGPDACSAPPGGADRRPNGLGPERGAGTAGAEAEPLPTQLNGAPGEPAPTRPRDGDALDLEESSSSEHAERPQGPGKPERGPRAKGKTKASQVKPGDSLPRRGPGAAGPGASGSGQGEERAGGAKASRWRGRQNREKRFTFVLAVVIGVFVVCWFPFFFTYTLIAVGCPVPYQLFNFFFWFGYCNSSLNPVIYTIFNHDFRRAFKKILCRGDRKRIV
Procedure, shortened: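 Whole rat brain homogenate (minus cerebellum) with 1.0 nM [3H]MK-912, 80 min at room temperature. 10 µM phentolamine defines nonspecific binding. Filter harvest and scintillation counting. Concentration-inhibition curves (≥6 concentrations) give IC50 ± SE, converted to Ki via Cheng-Prusoff with the radioligand's apparent Kd.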

[5] = target: T3, Adrenergic receptor alpha-1 (Rattus norvegicus, UniProt P15823+P23944+P43140); assay: Binding affinity (Ki) at Alpha-1 adrenergic receptor using rat brain cells with prazosin (0.20 nM) as a radioligand and […] as a blank agent; type: cell-based
T3 sequence (P15823 whole entry): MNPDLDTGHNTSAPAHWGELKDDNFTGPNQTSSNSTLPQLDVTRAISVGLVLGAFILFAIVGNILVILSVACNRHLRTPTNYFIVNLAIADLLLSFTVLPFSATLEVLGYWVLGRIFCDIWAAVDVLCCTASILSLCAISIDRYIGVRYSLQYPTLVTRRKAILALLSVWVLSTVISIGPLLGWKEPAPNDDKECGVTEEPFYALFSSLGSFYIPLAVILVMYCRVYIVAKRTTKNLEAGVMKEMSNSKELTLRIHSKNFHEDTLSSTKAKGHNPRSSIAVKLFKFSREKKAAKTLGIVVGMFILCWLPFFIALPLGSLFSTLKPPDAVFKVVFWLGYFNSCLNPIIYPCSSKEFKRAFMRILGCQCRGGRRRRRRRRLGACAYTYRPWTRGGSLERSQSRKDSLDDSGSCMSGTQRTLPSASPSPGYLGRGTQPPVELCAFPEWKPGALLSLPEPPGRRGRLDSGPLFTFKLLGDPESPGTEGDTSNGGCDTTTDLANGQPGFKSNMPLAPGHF
T3 sequence (P23944 whole entry): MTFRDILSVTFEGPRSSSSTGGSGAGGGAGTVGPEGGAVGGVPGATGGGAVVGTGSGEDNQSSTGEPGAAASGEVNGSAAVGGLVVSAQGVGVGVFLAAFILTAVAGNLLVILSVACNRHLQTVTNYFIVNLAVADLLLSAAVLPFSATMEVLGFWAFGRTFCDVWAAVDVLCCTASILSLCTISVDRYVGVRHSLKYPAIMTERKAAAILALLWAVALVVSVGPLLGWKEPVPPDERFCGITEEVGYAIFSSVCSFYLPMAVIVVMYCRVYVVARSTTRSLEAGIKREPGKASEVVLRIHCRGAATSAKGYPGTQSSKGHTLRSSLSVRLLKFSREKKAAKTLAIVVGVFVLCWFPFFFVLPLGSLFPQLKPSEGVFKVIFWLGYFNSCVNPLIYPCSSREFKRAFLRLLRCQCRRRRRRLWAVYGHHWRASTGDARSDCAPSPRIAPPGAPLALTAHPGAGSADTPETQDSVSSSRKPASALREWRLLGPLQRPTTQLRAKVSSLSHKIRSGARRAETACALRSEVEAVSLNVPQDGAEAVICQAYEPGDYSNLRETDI
T3 sequence (P43140 whole entry): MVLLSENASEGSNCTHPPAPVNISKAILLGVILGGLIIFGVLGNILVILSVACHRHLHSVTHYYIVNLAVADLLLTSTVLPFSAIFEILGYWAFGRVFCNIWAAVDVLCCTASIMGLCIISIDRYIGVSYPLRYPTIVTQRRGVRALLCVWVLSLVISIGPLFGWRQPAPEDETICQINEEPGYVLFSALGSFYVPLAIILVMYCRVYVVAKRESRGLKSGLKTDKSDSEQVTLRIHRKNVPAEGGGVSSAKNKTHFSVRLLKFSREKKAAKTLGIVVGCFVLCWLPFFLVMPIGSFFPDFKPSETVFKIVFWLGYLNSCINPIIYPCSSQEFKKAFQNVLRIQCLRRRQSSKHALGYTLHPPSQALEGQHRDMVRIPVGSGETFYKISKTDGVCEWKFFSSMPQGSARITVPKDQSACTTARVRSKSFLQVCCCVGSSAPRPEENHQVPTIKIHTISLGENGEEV
Procedure, shortened: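 Whole rat brain homogenate (excluding cerebellum) incubated with 0.20 nM [3H]prazosin, 30 °C, 30 min. Nonspecific binding defined with 2 µM phentolamine. Filtration harvest, tritium counted by scintillation. Screened at 1 and 10 µM; ≥6 concentrations if ≥30% inhibition at 1 µM. IC50 from curve fit, converted to Ki by Cheng-Prusoff using the radioligand Kd.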

[6] = target: T4, 5-hydroxytryptamine receptor 2A (Homo sapiens, UniProt P28223); assay: Tested on genetically transfected COS7 cell membranes selectively expressing human 5-hydroxytryptamine 2A receptor, using [3H]ketanserin as radioligand; type: cell-based, COS-7
Procedure, shortened: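 Membranes of transfected COS-7 cells expressing human 5-HT2A, with 1.0 nM [3H]ketanserin, room temperature, 60 min. 10 µM altanserin as blank. Filtration and scintillation counting. Competition curves over ≥6 concentrations yield IC50 ± SE. Ki obtained by Cheng-Prusoff from the radioligand apparent Kd.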

[7] = target: T3, Adrenergic receptor alpha-1; assay: Binding affinity at Alpha-1 adrenergic receptor using rat forebrain cells with prazosin (0.20 nM) as radioligand and […] as blank agent
[8] = target: T3, Adrenergic receptor alpha-1; assay: Binding affinity (Ki) at Alpha-1 adrenergic receptor using rat forebrain cells with prazosin (0.20 nM) as a radioligand and […] as a blank agent
[9] = target: T4, 5-hydroxytryptamine receptor 2A; assay: Binding affinity against 5-hydroxytryptamine 2A receptor in humans
Procedure, shortened: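 Membranes of transfected COS-7 cells expressing human 5-HT2A, with 1.0 nM [3H]ketanserin, room temperature, 60 min. 10 µM altanserin as blank. Filtration and scintillation counting. Ki obtained by Cheng-Prusoff from the radioligand apparent Kd.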

5-hydroxytryptamine receptor 7, sequence (P34969 whole entry): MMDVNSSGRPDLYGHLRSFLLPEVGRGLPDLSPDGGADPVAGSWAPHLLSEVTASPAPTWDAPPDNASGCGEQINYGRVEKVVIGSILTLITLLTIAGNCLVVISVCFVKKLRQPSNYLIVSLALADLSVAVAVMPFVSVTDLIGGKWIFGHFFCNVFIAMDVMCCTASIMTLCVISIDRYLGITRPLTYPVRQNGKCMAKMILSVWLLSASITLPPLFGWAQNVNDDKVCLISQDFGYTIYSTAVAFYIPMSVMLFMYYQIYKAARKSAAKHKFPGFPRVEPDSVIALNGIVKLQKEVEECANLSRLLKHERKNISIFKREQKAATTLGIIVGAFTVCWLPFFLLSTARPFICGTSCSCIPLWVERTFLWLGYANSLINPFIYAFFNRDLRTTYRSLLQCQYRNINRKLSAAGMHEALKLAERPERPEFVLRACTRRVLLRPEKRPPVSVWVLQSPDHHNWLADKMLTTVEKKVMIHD
D(2) dopamine receptor, sequence (P61169 whole entry): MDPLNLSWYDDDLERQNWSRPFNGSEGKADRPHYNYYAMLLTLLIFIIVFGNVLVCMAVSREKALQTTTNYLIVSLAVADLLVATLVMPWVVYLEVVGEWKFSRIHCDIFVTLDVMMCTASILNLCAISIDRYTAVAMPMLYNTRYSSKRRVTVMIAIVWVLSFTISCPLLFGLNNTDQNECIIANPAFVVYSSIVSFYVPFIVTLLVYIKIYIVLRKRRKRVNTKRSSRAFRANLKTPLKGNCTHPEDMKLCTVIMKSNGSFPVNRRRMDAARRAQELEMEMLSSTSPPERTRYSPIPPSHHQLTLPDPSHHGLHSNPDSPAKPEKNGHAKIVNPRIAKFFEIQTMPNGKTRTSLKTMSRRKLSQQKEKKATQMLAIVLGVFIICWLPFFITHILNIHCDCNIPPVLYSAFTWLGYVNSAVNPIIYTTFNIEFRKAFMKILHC
5-hydroxytryptamine receptor 6, sequence (P50406 whole entry): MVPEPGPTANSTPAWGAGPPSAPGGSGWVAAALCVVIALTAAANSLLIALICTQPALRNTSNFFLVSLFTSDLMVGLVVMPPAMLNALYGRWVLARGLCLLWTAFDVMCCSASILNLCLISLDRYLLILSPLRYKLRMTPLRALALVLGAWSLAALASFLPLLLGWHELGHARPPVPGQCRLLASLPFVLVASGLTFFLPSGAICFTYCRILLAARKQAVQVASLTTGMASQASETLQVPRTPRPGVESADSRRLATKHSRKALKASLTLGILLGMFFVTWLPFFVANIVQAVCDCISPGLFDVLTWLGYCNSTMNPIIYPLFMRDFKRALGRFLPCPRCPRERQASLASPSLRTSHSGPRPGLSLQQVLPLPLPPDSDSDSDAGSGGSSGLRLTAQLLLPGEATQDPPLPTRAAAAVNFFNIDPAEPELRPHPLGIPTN
T4 sequence (P28223 whole entry): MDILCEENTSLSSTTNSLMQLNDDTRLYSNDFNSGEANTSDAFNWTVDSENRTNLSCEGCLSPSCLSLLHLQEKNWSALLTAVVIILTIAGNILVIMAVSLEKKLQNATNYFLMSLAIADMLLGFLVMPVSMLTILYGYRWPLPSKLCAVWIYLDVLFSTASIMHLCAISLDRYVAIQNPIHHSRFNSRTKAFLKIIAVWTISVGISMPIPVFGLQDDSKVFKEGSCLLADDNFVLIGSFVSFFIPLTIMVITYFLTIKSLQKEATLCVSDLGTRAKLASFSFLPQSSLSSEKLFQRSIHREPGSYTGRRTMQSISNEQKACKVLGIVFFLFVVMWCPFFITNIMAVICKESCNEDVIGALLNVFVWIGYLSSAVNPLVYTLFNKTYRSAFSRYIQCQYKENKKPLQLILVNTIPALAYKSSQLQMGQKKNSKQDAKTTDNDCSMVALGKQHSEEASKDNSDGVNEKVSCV

SMILES	Ki [1] [µM]	Ki [2] [µM]	Ki [3] [µM]	Ki (D(2) dopamine receptor) [µM]	Ki [4] [µM]	Ki [6] [µM]	other results
OC(c1ccc(F)cc1)C1CCN(CCc2ccc(I)cc2)CC1 (stereo not drawn)						0.0321	
OC(c1ccc(F)cc1)C1CCN(CCc2ccc(F)cc2)CC1 (stereo not drawn)	> 10	1.34	0.503	> 10	1.032	0.00163	Ki [7]: 0.303 µM
OC(c1ccc(F)cc1)C1CCN(Cc2ccccc2I)CC1 (stereo not drawn)						> 10	
O=[N+]([O-])c1ccc(C(O)C2CCN(CCc3ccccc3)CC2)cc1 (stereo not drawn)						0.00115	
OC(c1ccc(F)cc1)C1CCN(CCc2cccc(I)c2)CC1 (stereo not drawn)						0.0131	
OC(c1ccc(F)cc1)C1CCN(Cc2cccc(I)c2)CC1 (stereo not drawn)						> 10	
OC(c1ccc(F)cc1)C1CCN(CCc2ccccc2I)CC1 (stereo not drawn)	0.43	0.101	0.0286	> 10	0.813	0.00091	Ki [8]: 0.108 µM
OC(c1ccc(F)cc1)C1CCN(Cc2ccc(I)cc2)CC1 (stereo not drawn)						> 10	
O=C(c1ccc(F)cc1)C1CCN(CCn2c(=S)[nH]c3ccccc3c2=O)CC1 [ALTANSERIN]							Ki [9]: 0.0003 µM

Continued, in another order:

Ki [1] [µM]	Ki [2] [µM]	Ki [3] [µM]	Ki (D(2) dopamine receptor) [µM]	Ki [4] [µM]	Ki [6] [µM]	SMILES	other results
0.0489	0.00876	0.0166	0.0518	0.244	0.00051	O=C(c1ccc(F)cc1)C1CCN(CCc2cccc(I)c2)CC1	Ki [5]: 0.00492 µM
0.3	0.00732	0.144	0.176	0.381	0.00362	O=C(c1ccc(F)cc1)C1CCN(CCc2ccc(I)cc2)CC1	Ki [8]: 0.0261 µM
0.138	0.00368	0.0355	0.0013	0.14	0.00195	O=C(c1ccc(F)cc1)C1CCN(CCc2ccccc2I)CC1	Ki [7]: 0.0248 µM
					0.0127	O=C(c1ccc(F)cc1)C1CCN(Cc2cccc(I)c2)CC1	
					0.00934	O=C(c1ccc([N+](=O)[O-])cc1)C1CCN(CCc2ccccc2)CC1	
					0.191	O=C(c1ccc(F)cc1)C1CCN(Cc2ccccc2I)CC1	
					0.227	O=C(c1ccc(F)cc1)C1CCN(Cc2ccc(I)cc2)CC1	
3	0.063	0.493	0.453	0.614	0.00954	O=C(c1ccc(F)cc1)C1CCN(CCc2ccc(F)cc2)CC1	Ki [7]: 0.0336 µM
